# ChEMBL document CHEMBL4316592, “Synthesis of new derivatives of boehmeriasin A and their biological evaluation in liver cancer” (Eur J Med Chem, 2019)
# Calls of active or inactive are those of the source. The calls are words filed in the database; no cut-off is given here.
# Tests used:
# Huh-7 [1] = experiment: Down-regulation of cyclin E protein expression in human HuH7 cells at 1 uM after 24 to 72 hrs by Western blot analysis; type: functional, cell-based
# Mahlavu [2] = experiment: Induction of apoptosis in human Mahlavu cells assessed as early apoptotic cells at 1 uM after 48 hrs by Annexin V-FITC/propidium iodide staining-based flow cytometric analysis (reference value: 0%); type: functional
# HCT-116 = experiment: Cytotoxicity against human HCT116 cells after 72 hrs by SRB assay; type: functional, cell-based; details: Homo sapiens, HCT-116, 72 h; read-out: IC50
# In short: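 SRB assay. Cells plated per well (HCT116 3000; Huh7, Hep3B, HepG2, MCF-7 2000; Mahlavu, FOCUS, SNU475 1000) and grown 24 h. Compounds came from 20 mM DMSO stocks and were tested in triplicate, 40 to 2,5 (or 2,5 to 0,03) per printed range, for 72 h. Cells fixed in 10% TCA, stained with 0.4% SRB, dye dissolved in 10 mM Tris, A515 read. IC50 derived after DMSO normalization.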
# Mahlavu [3] = experiment: Induction of apoptosis in human Mahlavu cells assessed as viable cells at 1 uM after 72 hrs by Annexin V-FITC/propidium iodide staining-based flow cytometric analysis (reference value: 96.05%); type: functional; details: read-out: Activity
# Mahlavu [4] = experiment: Cell cycle arrest in human Mahlavu cells assessed as accumulation of cells at G2/M phase at 1 uM after 24 hrs by propidium iodide staining-based flow cytometric analysis (reference value: 24.7%); type: functional
# Mahlavu [5] = experiment: Induction of apoptosis in human Mahlavu cells assessed as early apoptotic cells at 1 uM after 72 hrs by Annexin V-FITC/propidium iodide staining-based flow cytometric analysis (reference value: 0.24%); type: functional
# Huh-7 [6] = experiment: Induction of apoptosis in human HuH7 cells assessed as late apoptotic cells at 1 uM after 24 hrs by Annexin V-FITC/propidium iodide staining-based flow cytometric analysis (reference value: 2.51%); type: functional
# Huh-7 [7] = experiment: Induction of apoptosis in human HuH7 cells assessed as increase in cytochrome C levels at 1 uM by Hoechst staining-based assay; type: functional, cell-based
# Mahlavu [8] = experiment: Down-regulation of cyclin-B1 protein expression in human Mahlavu cells at 1 uM after 24 to 72 hrs by Western blot analysis; type: functional, cell-based
# Mahlavu [9] = experiment: Cell cycle arrest in human Mahlavu cells assessed as accumulation of cells at G1 phase at 1 uM after 24 hrs by propidium iodide staining-based flow cytometric analysis (reference value: 33.8%); type: functional
# Huh-7 [10] = experiment: Cell cycle arrest in human HuH7 cells assessed as accumulation of cells at subG1 phase at 1 uM after 24 hrs by propidium iodide staining-based flow cytometric analysis (reference value: 6.8%); type: functional
# Homo sapiens = species on record: Homo sapiens; experiment: Induction of SAPK/JNK phosphorylation at Thr183/Tye185 residues in human HuH7 cells at 1 uM after 24 to 72 hrs by Western blot analysis; type: cell-based
# Mahlavu [11] = experiment: Induction of apoptosis in human Mahlavu cells assessed as late apoptotic cells at 1 uM after 72 hrs by Annexin V-FITC/propidium iodide staining-based flow cytometric analysis (reference value: 3.48%); type: functional
# Mahlavu [12] = experiment: Cell cycle arrest in human Mahlavu cells assessed as accumulation of cells at subG1 phase at 1 uM after 24 hrs by propidium iodide staining-based flow cytometric analysis (reference value: 18.3%); type: functional
# Huh-7 [13] = experiment: Cytotoxicity against human HuH7 cells after 72 hrs by RTCA analysis; type: functional, cell-based; details: Huh-7, 72 h
# In short: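 xCELLigence impedance real-time growth assay. Huh7 (2000) or Mahlavu (1000) cells plated, treated after 24 h at log phase with a 2-fold dilution series (4 steps) from a top concentration of 1. Cell index recorded every 10 min for 24 h, then every 30 min. Growth inhibition normalized to DMSO; IC50 taken at 24, 48, 72 h.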
# Huh-7 [14] = experiment: Cell cycle arrest in human HuH7 cells assessed as accumulation of cells at S phase at 1 uM after 24 hrs by propidium iodide staining-based flow cytometric analysis (reference value: 14.2%); type: functional
# Huh-7 [15] = experiment: Cell cycle arrest in human HuH7 cells assessed as accumulation of cells at G1 phase at 1 uM after 48 hrs by propidium iodide staining-based flow cytometric analysis (reference value: 44.2%); type: functional
# Mahlavu [16] = experiment: Modulation of SAPK/JNK phosphorylation at Thr183/Tye185 residues in human Mahlavu cells at 1 uM after 24 to 72 hrs by Western blot analysis; type: cell-based
# [17] = biological target: RAC-alpha serine/threonine-protein kinase (Homo sapiens) (UniProt P31749); experiment: Inhibition of Akt phosphorylation in human Mahlavu cells at 1 uM after 72 hrs by Western blot analysis; type: cell-based
# Sequence of RAC-alpha serine/threonine-protein kinase (Homo sapiens) (P31749 whole entry): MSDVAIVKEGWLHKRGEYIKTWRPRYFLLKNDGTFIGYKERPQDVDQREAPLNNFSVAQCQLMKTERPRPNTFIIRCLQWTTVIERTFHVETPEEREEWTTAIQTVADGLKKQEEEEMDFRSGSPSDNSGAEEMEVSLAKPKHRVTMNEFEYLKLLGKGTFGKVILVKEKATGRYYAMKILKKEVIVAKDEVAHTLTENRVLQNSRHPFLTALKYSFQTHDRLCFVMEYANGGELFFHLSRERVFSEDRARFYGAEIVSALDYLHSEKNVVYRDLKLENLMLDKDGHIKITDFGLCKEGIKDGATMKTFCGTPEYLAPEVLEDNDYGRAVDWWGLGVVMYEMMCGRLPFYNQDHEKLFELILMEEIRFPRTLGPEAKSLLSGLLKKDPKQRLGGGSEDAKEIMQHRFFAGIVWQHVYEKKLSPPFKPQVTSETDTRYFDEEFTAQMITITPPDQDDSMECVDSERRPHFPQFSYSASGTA
# [18] = biological target: RAC-alpha serine/threonine-protein kinase (Homo sapiens) (UniProt P31749); experiment: Inhibition of AKT phosphorylation in human Mahlavu cells at 1 uM after 24 to 72 hrs by Western blot analysis; type: cell-based
# [19] = biological target: RAC-alpha serine/threonine-protein kinase (Homo sapiens) (UniProt P31749); experiment: Inhibition of Akt phosphorylation in human HuH7 cells at 1 uM after 72 hrs by Western blot analysis; type: cell-based
SMILES,Activity (Huh-7 [1]),Activity (Mahlavu [2]),IC50 (HCT-116),viability at 1 µM (Mahlavu [3]),Activity (Mahlavu [4]),Activity (Mahlavu [5]),Activity (Huh-7 [6]),Activity (Huh-7 [7]),Activity (Mahlavu [8]),Activity (Mahlavu [9]),Activity (Huh-7 [10]),Activity (Homo sapiens),Activity (Mahlavu [11]),Activity (Mahlavu [12]),IC50 (Huh-7 [13]),Activity (Huh-7 [14]),Activity (Huh-7 [15]),Activity (Mahlavu [16]),also measured
COc1ccc2c3c(c4cc(OC)c(OC)cc4c2c1)CN1CCCC[C@@H]1C3,Active,0%,700 nM,85.3%,23.7%,0.13%,1.03%,Active,Active,43.8%,13.6%,Active,12.74%,15%,700 nM,15.9%,54.6%,Active,
COc1ccc2c3c(c4cc(OC)c(OC)cc4c2c1)CN1CCCCC1C3O (racemic),Active,0%,< 1 nM,62.7%,32.4%,0%,0.93%,Active,Active,36.8%,23.1%,Active,35.08%,16.5%,400 nM,13.2%,35.5%,Active,inhibition [17]: Active; inhibition [18]: Active; inhibition [19]: Active
